According to ChEMBL document CHEMBL1154998, “Enantioselective synthesis of (R)-(+)- and (S)-(-)-higenamine and their analogues with effects on platelet aggregation and experimental animal model of disseminated intravascular coagulation” (Bioorg Med Chem Lett, 2008):
Calls of active or inactive are those of the source. No cut-off for these calls is given here.

What was measured:
[1] = system: Rattus norvegicus; experiment: Effect on LPS-induced Sprague-Dawley rat disseminated intravascular coagulation model assessed as prolongation of activated partial […] time at 10 mg/day or 25 mg/day, po after 2 hrs of fasting for 2 consecutive days; assay type: functional, organism-based
Outline: (§1)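 Male Sprague–Dawley rats (230–270 g) dosed orally in distilled water once daily for 2 days. Ketamine anaesthesia 1 h after the second dose, then LPS 20 mg/kg in saline infused into the tail vein for 3 h. Citrated plasma was used for PT, aPTT and fibrinogen, serum for FDP (semi-quantitative kit, dilution method), and serum by analyzer for AST and BUN. Mean ± SEM, ANOVA with Tukey HSD, n = 6–13 per group.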

[2] = system: Platelet; experiment: Inhibition of U46619-induced platelet aggregation in rat blood; assay type: functional, cell-based
[3] = system: Rattus norvegicus; experiment: Effect on Sprague-Dawley rat disseminated intravascular coagulation model assessed as suppression of LPS-induced aspartate aminotransferase levels at 10 mg/day or 25 mg/day, po after 2 hrs of fasting for 2 consecutive days; assay type: functional, organism-based; outline: as §1
[4] = system: Rattus norvegicus; experiment: Effect on LPS-induced Sprague-Dawley rat disseminated intravascular coagulation model assessed as amelioration of increased fibrin degradation product levels at 10 mg/day or 25 mg/day, po after 2 hrs of fasting for 2 consecutive days; assay type: functional, organism-based; outline: as §1
[5] = system: Platelet; experiment: Inhibition of NaAA-induced platelet aggregation in rat blood; assay type: functional, cell-based
[6] = system: Rattus norvegicus; experiment: Effect on LPS-induced Sprague-Dawley rat disseminated intravascular coagulation model assessed as prolongation of prothrombin time at 10 mg/day or 25 mg/day, po after 2 hrs of fasting for 2 consecutive days; assay type: functional, organism-based; outline: as §1
[7] = system: Rattus norvegicus; experiment: Effect on LPS-induced Sprague-Dawley rat disseminated intravascular coagulation model assessed as amelioration of increased urea nitrogen levels at 10 mg/day or 25 mg/day, po after 2 hrs of fasting for 2 consecutive days; assay type: functional, organism-based; outline: as §1
[8] = system: Platelet; experiment: Inhibition of epinephrine-induced platelet aggregation in rat blood; assay type: functional, cell-based
[9] = system: Platelet; experiment: Inhibition of ADP-induced platelet aggregation in rat blood; assay type: functional, cell-based
Outline: (§2)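 Rat heart blood in 2.2% citrate, spun at 200g for 10 min to give PRP, adjusted to 400–450 × 10⁶ platelets/ml with saline. PRP pre-incubated 3 min, then sample or vehicle added, with ADP (2–5 × 10⁻⁶ M) or collagen (2–5 × 10⁻⁶ g/ml) added 1 min later. Aggregation read on an aggregometer and the 50% inhibitory concentration determined.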

[10] = system: Rattus norvegicus; experiment: Effect on Sprague-Dawley rat disseminated intravascular coagulation model assessed as prevention of LPS-induced decrease in fibrinogen level at 10 mg/day or 25 mg/day, po after 2 hrs of fasting for 2 consecutive days; assay type: functional, organism-based; outline: as §1
[11] = system: Platelet; experiment: Inhibition of collagen-induced platelet aggregation in rat blood; assay type: functional, cell-based; outline: as §2

## Oc1ccc(C[C@H]2NCCc3cc(O)c(O)cc32)cc1 [(+)-HIGENAMINE]
[1]
  Activity: Active
[2]
  IC50: 15 µM
[3]
  Activity: Active
[4]
  Activity: Active
[5]
  IC50: 11 µM
[6]
  Activity: Active
[7]
  Activity: Active
[8]
  IC50: 14 µM
[9]
  IC50: > 1000 µM

## Oc1ccc(C[C@@H]2NCCc3cc(O)c(O)cc32)cc1 [(-)-HIGENAMINE]
[10]
  Activity: Active
[1]
  Activity: Active
[2]
  IC50: 25 µM
[3]
  Activity: Active
[4]
  Activity: Active
[5]
  IC50: 9.1 µM
[6]
  Activity: Active
[7]
  Activity: Active
[8]
  IC50: 1.6 µM

## Oc1cc2c(cc1O)[C@H](Cc1ccc3ccccc3c1)NCC2
[10]
  Activity: Active
[1]
  Activity: Active
[2]
  IC50: 61 µM
[3]
  Activity: Active
[4]
  Activity: Active
[5]
  IC50: 6.2 µM
[6]
  Activity: Active
[7]
  Activity: Active
[8]
  IC50: 0.9 µM

## CC(=O)Oc1ccccc1C(=O)O [ASPIRIN]
[2]
  IC50: 340 µM
[11]
  IC50: 420 µM
[5]
  IC50: 66 µM
[8]
  IC50: 53 µM
[9]
  IC50: > 1000 µM

## Oc1cc2c(cc1O)[C@@H](Cc1cccc3ccccc13)NCC2
[1]
  Activity: Active
[2]
  IC50: 20 µM
[4]
  Activity: Active
[5]
  IC50: 11 µM
[6]
  Activity: Active
[7]
  Activity: Active
[8]
  IC50: 2.4 µM

## Oc1cc2c(cc1O)[C@H](Cc1cccc3ccccc13)NCC2
[1]
  Activity: Active
[2]
  IC50: 16 µM
[11]
  IC50: 69 µM
[4]
  Activity: Active
[5]
  IC50: 5.6 µM
[6]
  Activity: Active
[7]
  Activity: Active
[8]
  IC50: 0.38 µM
[9]
  IC50: 270 µM

## Oc1cc2c(cc1O)[C@@H](Cc1ccc3ccccc3c1)NCC2
[1]
  Activity: Active
[2]
  IC50: 49 µM
[3]
  Activity: Active
[4]
  Activity: Active
[5]
  IC50: 7.9 µM
[6]
  Activity: Active
[7]
  Activity: Active
[8]
  IC50: 15 µM
